In article PMC8530377 (Journal of medicinal chemistry, 2021):

Experiments:
hMOR (β-arrestin2) = hMOR (β-arrestin2) (Homo sapiens, UniProt P35372); assay: cell-based; conditions: for Emax: read-out: β-arrestin2 recruitment Emax (BRET)
murine MOR = murine MOR (Mus musculus, UniProt P42866); assay: BRET-based Nb33 recruitment assay, mMOR; type: cell-based; conditions: for Nb33 recruitment efficacy at murine MOR: HEK293-T cells, compared to DAMGO
hMOR (Gz) = hMOR (Gz) (Homo sapiens, UniProt P35372); assay: cell-based; conditions: read-out: Emax at Gz
hMOR (β-arrestin1) = hMOR (β-arrestin1) (Homo sapiens, UniProt P35372); type: cell-based
hMOR (human MOR) = hMOR (human MOR) (Homo sapiens, UniProt P35372); assay: biochemical; type: binding
[1] = system: GABAA receptor-mediated IPSCs in VTA neurons; assay: Whole cell electrophysiology, evoked IPSCs in VTA neurons of acute brain slices; type: cell-based, rat; conditions: 10 μM; compared to 5 μM DAMGO and 10 μM morphine
hMOR (Gi-1) = hMOR (Gi-1) (Homo sapiens, UniProt P35372); assay: cell-based; conditions: for Emax: read-out: Gi-1 Emax
hMOR (GoA and GoB) = hMOR (GoA and GoB) (Homo sapiens, UniProt P35372); assay: cell-based; conditions: read-out: Emax at GoA and GoB
[2] = system: MOR KO, KOR KO and DOR KO mice; assay: 55 °C tail withdrawal antinociception in opioid receptor knock-out mice; type: in vivo, mouse; conditions: 10 mg/kg, sc, relative to WT
C57BL/6J mice [3] = conditions: mouse, in vivo
DOR = assay: BRET Gi-1 activation assay at DOR; type: cell-based
Method in brief: (§1)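 Cells were plated in 6-well dishes (700,000–800,000 cells/well) or 10 cm dishes and transfected 2–4 h later with receptor:Gα-RLuc8:Gβ:Gγ-GFP2 at 1:1:1:1. The next day they were replated on poly-D-lysine 96-well plates (30,000–50,000 cells/well). One day later, in HBSS + 20 mM HEPES pH 7.4 with coelenterazine 400a, cells equilibrated 5 min, then drug 5 min. BRET2 ratio was GFP2 (510 nm)/RLuc8 (395 nm), sixth of six serial reads.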

hMOR = hMOR (Homo sapiens, UniProt P35372); assay: cell-based
mice [4] = assay: Locomotor effect, CLAMS; type: in vivo, mouse
mice [5] = assay: Respiratory rate, CLAMS; type: in vivo, mouse
KOR = assay: BRET Gi-1 activation assay at KOR; type: cell-based
Method in brief: as §1

MOR = conditions: cited from earlier work
C57BL/6J mice [6] = conditions: sc; cited from earlier work
[7] = 45 mg/kg, sc (15-fold antinociceptive ED50)

Chain of murine MOR (P42866 whole entry): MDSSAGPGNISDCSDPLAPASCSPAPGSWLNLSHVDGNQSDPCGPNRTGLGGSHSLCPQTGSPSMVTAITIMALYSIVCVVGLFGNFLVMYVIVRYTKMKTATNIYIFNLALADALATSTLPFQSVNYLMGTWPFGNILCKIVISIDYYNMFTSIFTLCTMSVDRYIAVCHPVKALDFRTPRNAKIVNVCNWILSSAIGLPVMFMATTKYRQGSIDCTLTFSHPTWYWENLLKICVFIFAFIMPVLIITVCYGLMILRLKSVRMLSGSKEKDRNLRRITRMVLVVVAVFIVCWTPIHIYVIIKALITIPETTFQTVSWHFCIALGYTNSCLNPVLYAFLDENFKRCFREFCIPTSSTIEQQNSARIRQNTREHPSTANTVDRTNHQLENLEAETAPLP
Chain of hMOR (GoA and GoB) (P35372 whole entry): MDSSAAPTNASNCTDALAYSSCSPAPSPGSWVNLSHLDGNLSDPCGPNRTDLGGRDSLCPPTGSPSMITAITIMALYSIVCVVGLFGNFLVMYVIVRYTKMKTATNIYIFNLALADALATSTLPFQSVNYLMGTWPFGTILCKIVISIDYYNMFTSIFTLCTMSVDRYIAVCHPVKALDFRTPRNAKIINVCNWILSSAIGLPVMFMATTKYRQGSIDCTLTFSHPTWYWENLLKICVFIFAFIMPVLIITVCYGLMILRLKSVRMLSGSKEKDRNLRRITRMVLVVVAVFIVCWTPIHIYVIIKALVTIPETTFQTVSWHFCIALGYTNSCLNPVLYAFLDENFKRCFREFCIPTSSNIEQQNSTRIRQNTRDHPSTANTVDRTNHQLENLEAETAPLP
Chain of hMOR (Gz) (P35372 whole entry): as above
Chain of hMOR (β-arrestin2) (P35372 whole entry): as above
Chain of hMOR (β-arrestin1) (P35372 whole entry): as above
Chain of hMOR (Gi-1) (P35372 whole entry): as above
Chain of hMOR (human MOR) (P35372 whole entry): as above
Chain of hMOR (P35372 whole entry): as above

Row | SMILES | β-arrestin2 recruitment (BRET), words (hMOR (β-arrestin2)) | Emax (hMOR (β-arrestin2)) [%] | Nb33 recruitment efficacy at murine MOR (murine MOR) | Emax (hMOR (Gz)) [%] | β-arrestin1 recruitment (BRET), words (hMOR (β-arrestin1)) | Ki (hMOR (human MOR)) [nM] | mean inhibition of evoked IPSCs [1] | Emax (hMOR (Gi-1)) [%] | Emax (hMOR (GoA and GoB)) [%] | place conditioning (CPP/CPA) (C57BL/6J mice [3]) | Nb33 recruitment efficacy (literature) (MOR) [%] | other results
1 | CC[C@@H]1CN2CC[C@@]3(O)C(=Nc4cccc(-c5ccccc5)c43)[C@@H]2C[C@@H]1/C(=C\OC)C(=O)OC [Compound 4, Methyl(E)-2-((2S,3S,7aS,12bS)-3-ethyl-7a-hydroxy-8-phenyl-1,2,3,4,6,7,7a,12b-octahydroindolo[2,3-a]quinolizin-2-yl)-3-methoxyacrylate] | not measurable | < 10 | 15–18% | 79 to 86 | failed to show recruitment | 15 to 17 | smaller | 60 to 70 | 63 to 75 | – | – | –
2 | CC[C@@H]1CN2CC[C@@]3(O)C(=Nc4cccc(C)c43)[C@@H]2C[C@@H]1/C(=C\OC)C(=O)OC [Compound 5, Methyl(E)-2-((2S,3S,7aS,12bS)-3-ethyl-7a-hydroxy-8-methyl-1,2,3,4,6,7,7a,12b-octahydroindolo[2,3-a]quinolizin-2-yl)-3-methoxyacrylate] | not measurable | < 10 | 15–18% | 79 to 86 | failed to show recruitment | 15 to 17 | smaller | 60 to 70 | 63 to 75 | – | – | –
3 | CC[C@@H]1CN2CC[C@@]3(O)C(=Nc4cccc(-c5ccoc5)c43)[C@@H]2C[C@@H]1/C(=C\OC)C(=O)OC [Compound 6 (SC13), Methyl(E)-2-((2S,3S,7aS,12bS)-3-ethyl-8-(furan-3-yl)-7a-hydroxy-1,2,3,4,6,7,7a,12b-octahydroindolo[2,3-a]quinolizin-2-yl)-3-methoxyacrylate] | not measurable | < 10 | – | 79 to 86 | failed to show recruitment | – | smaller | 60 to 70 | 63 to 75 | no signs of CPP or CPA | – | EC50 (murine MOR): 12 nM; antinociception in MOR KO mice [2]: significantly reduced; antinociception in KOR KO mice ([2]; p = 0.058): remained intact; antinociception in DOR KO mice ([2]; p = 0.13): remained intact; fold lower potency at DOR versus MOR, Gi-1 activation (DOR): ~ 100 fold; EC50 (hMOR): 730 nM; EC50 (hMOR (Gi-1)): 145 nM; locomotor effect (mice [4]; [7]): no hyperlocomotion; respiratory effects (breath rate) (mice [5]; [7]): no statistically significant respiratory effects; fold lower potency at KOR versus MOR, Gi-1 activation (KOR): ~ 100 fold
4 | C[C@@H](Cc1ccsc1)NC(=O)NC[C@H](Cc1ccc(O)cc1)N(C)C [PZM21] | – | – | – | – | – | – | – | – | – | – | 38 | –
5 | COc1ccsc1CNCC[C@@]1(c2ccccn2)CCOC2(CCCC2)C1 [TRV130] | – | – | – | – | – | – | – | – | – | – | 42 | –
6 | CN1CC[C@]23c4c5ccc(O)c4O[C@H]2[C@@H](O)C=C[C@H]3[C@H]1C5 [morphine, reference compound] | – | – | – | – | – | – | – | – | – | showed CPP | – | antinociception ED50 (95% CI), literature (C57BL/6J mice [6]): 2.48 (1.57–3.87) mg/kg; locomotor effect (mice [4]; 10 and 30 mg/kg, sc (5-fold and 15-fold ED50)): hyperlocomotion effects; respiratory effects (breath rate) (mice [5]; 30 mg/kg, sc): significant respiratory depression for 60 min
